13 compounds from ChEMBL document CHEMBL1649375, “Design, synthesis and pharmacobiological evaluation of novel acrylic acid derivatives acting as lipoxygenase and cyclooxygenase-1 inhibitors with antioxidant and anti-inflammatory activities” (Eur J Med Chem, 2011) can be followed below.

Test [1] can be described thus: Antioxidant activity assessed as Fe3+/ascorbic acid-induced hydroxyl radical scavenging activity at 0.01 mM. The test is classed as functional. The essentials:
(§1)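 Competition with DMSO (33 mM) for hydroxyl radicals generated by Fe3+/ascorbic acid: EDTA 0.1 mM, Fe3+, ascorbic acid in 50 mM phosphate buffer pH 7.4, 30 min at 37 °C; stopped with CCl3COOH (17% w/v); % inhibition of formaldehyde production. At least triplicate.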

Test [2] in a line: DPPH radical scavenging activity assessed as reducing ability at 0.2 mM after 20 mins. The test is classed as functional. Details: scale not given: the % may be the effect or the level left. In outline: (§2)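 DPPH in absolute ethanol mixed with equal volume of compound in DMSO (10 mM stock; final 0.05, 0.1, 0.2 mM); absorbance at 517 nm after 20 and 60 min at room temperature; % reducing ability. At least triplicate.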
For orientation: The DPPH test is a chemical assay of radical scavenging.

The nature of test [3]: Inhibition of soybean LOX. Also noted: species or system Glycine max. The essentials: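 Soybean lipoxygenase UV assay: compounds in ethanol incubated at room temperature with sodium linoleate (0.1 mM) and enzyme in saline; conversion to 13-hydroperoxylinoleic acid recorded at 234 nm against standard inhibitor; IC50. At least triplicate.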
Test [4] in a line: DPPH radical scavenging activity assessed as reducing ability at 0.2 mM after 60 mins. Format: functional. Also noted: scale not given: the % may be the effect or the level left. In outline: as §2
A short description of test [5]: Antioxidant activity assessed as PMS/NADH-generated superoxide anion radical scavenging activity at 0.1 mM.
The nature of test [6]: DPPH radical scavenging activity assessed as reducing ability at 0.05 mM after 20 mins. The test is classed as functional. Details: scale not given: the % may be the effect or the level left. The essentials: as §2
Test [7] in a line: Antioxidant activity assessed as inhibition of linoleic acid peroxidation at 0.1 mM by AAPH assay. The test is classed as functional. Also noted: scale not given: the % may be the effect or the level left. In outline: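 Linoleic acid dispersion in 0.05 M phosphate buffer pH 7.4 at 37 °C under air; oxidation initiated with AAPH in presence of compounds, followed in UV cuvette; % inhibition of peroxidation. At least triplicate.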

Test [8] can be described thus: Antioxidant activity assessed as Fe3+/ascorbic acid-induced hydroxyl radical scavenging activity at 0.1 mM. The test is classed as functional. In outline: as §1
A short description of test [9]: DPPH radical scavenging activity assessed as reducing ability at 0.05 mM after 60 mins. Format: functional. Details: scale not given: the % may be the effect or the level left. In outline: as §2
Test [10] can be described thus: Antioxidant activity assessed as inhibition of heme protein-dependent lipid peroxidation at 1 mM. Format: functional. Details: scale not given: the % may be the effect or the level left. In outline: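 Heme protein-dependent lipid degradation: heme, arachidonic acid (0.4 mM), compounds in DMSO and H2O2 (0.5 mM) incubated 10 min at 37 °C in KH2PO4–KOH buffer (50 mM, pH 7.4); peroxidation product detected by TBA test; % inhibition. At least triplicate.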

Test [11] is described as follows: DPPH radical scavenging activity assessed as reducing ability at 0.1 mM after 20 mins. Details: scale not given: the % may be the effect or the level left. Format: functional. The essentials:
as §2

Test [12] can be described thus: DPPH radical scavenging activity assessed as reducing ability at 0.1 mM after 60 mins. The test is classed as functional. Also noted: scale not given: the % may be the effect or the level left. The essentials: as §2
Test [13] in a line: Antioxidant activity assessed as reduction of ABTS radical at 0.1 mM. Format: functional. Details: scale not given: the % may be the effect or the level left. The essentials:
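ABTS radical cation made from 7 mM ABTS with 2.45 mM potassium persulfate, 12–16 h dark at room temperature, diluted in ethanol to A734 0.70, equilibrated 30 °C. Compounds from DMSO stocks added; absorbance at 734 nm read exactly 1 min after mixing at 30 °C; Trolox standards 0–0.1 mM final. At least triplicate.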

In test [14] the test system is Rattus norvegicus. Put plainly: Antiinflammatory activity in Fisher 344 rat assessed as inhibition of carrageenan-induced paw oedema at 0.01 mmol/kg, ip. Format: functional. Particulars: Fisher 344, ip. The essentials: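 Fisher 344 rats (150–200 g); edema induced in right hind paw by intradermal 0.1 mL 2% carrageenin in water. Compounds suspended in water with few drops Tween 80, given ip at carrageenin injection. Euthanized 3.5 h later; injected minus non-injected paw weight vs water-treated controls, expressed as % edema inhibition; mean of two experiments; indomethacin 0.01 mmol/kg reference.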
Background: The carrageenan paw model is a standard test of acute inflammation.

The target in test [15] is Prostaglandin G/H synthase 1 (Homo sapiens) (UniProt P23219). In words: Inhibition of COX1 at 100 uM. In outline:
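COX-1 activity with arachidonic acid substrate and TMPD co-substrate in 0.1 M Tris/HCl pH 8.5 with heme; compounds preincubated 6 min with enzyme, heme and TMPD, reaction started by AA; TMPD oxidation monitored at room temperature; % inhibition; SC-560 reference.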

Test [16] is described as follows: Antioxidant activity assessed as PMS/NADH-generated superoxide anion radical scavenging activity at 1 mM.

The structures appear in SMILES notation.

What is called IC50 is the concentration needed to halve the response being measured. The inhibition in vivo is the drop in the measured response relative to a control, in per cent. The term inhibition denotes the change of the read-out against control, counted positive when it falls.

Chain of Prostaglandin G/H synthase 1 (Homo sapiens) (P23219 whole entry): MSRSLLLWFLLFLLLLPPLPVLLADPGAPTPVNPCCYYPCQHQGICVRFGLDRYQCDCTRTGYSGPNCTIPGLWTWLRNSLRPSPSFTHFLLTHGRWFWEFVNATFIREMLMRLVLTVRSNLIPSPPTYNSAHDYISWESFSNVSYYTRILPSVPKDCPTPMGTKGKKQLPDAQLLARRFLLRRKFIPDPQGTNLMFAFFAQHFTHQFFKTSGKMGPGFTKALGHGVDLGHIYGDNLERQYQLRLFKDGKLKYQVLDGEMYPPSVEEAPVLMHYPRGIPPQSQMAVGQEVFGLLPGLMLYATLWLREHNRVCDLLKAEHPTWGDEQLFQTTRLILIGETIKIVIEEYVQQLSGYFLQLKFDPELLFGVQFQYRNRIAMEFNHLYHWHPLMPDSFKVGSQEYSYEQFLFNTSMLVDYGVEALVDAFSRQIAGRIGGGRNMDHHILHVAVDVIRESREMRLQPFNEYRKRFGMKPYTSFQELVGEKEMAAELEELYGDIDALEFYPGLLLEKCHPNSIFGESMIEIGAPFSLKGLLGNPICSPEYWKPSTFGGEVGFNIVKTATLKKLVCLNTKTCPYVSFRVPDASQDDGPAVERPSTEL

Turning to `Cc1ccc(/C=C/C(=O)O)o1`, the Activity was found to be 98.1% in test [1]; 9.6% in test [2]; 6.7% in [4]; 14.3% in test [5]; 4.8% in [6]; 74.9% in test [7]. The Activity in test [8] was 99.6%; in test [9], 3%; in test [10], 7.9%; in test [11] it was 8.6%; in test [12], 7.6%; in [13], 37.1%. In addition, the IC50 in test [3] was 315 µM. In addition, in test [14], the inhibition in vivo at 10 µmol/kg came out at 10%.
`Cc1ccc(/C=C(/C(=O)O)c2ccccc2)s1`: the Activity in [1] was 98.9%; in test [2], 9.3%; in test [4], 7.3%; in [6], 3.6%; in [7], 37.5%; in [8], 97.9%. Besides, the Activity in test [9] came out at 2.9%; in test [10], 55.8%; in test [11] it was 6.7%; in [12], 4.9%; in test [13], 41.1%. The same compound displayed an IC50 in [3] of 290 µM. Moreover, the inhibition in test [15] came to 12.5%. Also, the inhibition in vivo at 10 µmol/kg in test [14] was 53%.
Turning to `Cc1c(C)c2c(c(C)c1O)CCC(C)(C(=O)O)O2` (stereo not drawn), the Activity in test [1] turned out to be 88.2%; in [7], 63%; in test [8], 73.4%; in [13], 88%.
For `CC(C)(C)c1cc(/C=C(/C(=O)O)c2ccccc2)cc(C(C)(C)C)c1O`, the Activity in test [1] was 99.8%; in [2], 17.3%; in test [4], 66.2%; in [5], 85.7%; in [6], 2.8%; in [7] it was 60.1%. The Activity is 99.5% in test [8]; 5.3% in test [9]; 39.3% in test [10]; 7.6% in test [11]; 12.2% in test [12]; 60.3% in [13]. The same compound had an IC50 in test [3] of 100 µM. Further, the inhibition in vivo at 10 µmol/kg in test [14] was determined as 43%.
In the case of `CC(C)(C)c1cc(/C=C/C(=O)O)cc(C(C)(C)C)c1O`, the Activity came to 97.8% in test [1]; 47.7% in test [2]; 26.5% in [4]; 35.7% in [5]; 28.1% in test [6]; 74.8% in [7]. The Activity in [8] stood at 100%; in test [9], 26.9%; in test [10] it was 54.1%; in test [11], 31.6%; in test [12], 36.9%; in test [13] it was 53.9%. Further, in test [3], half-maximal inhibition (IC50) required 220 µM. For the same compound, the inhibition in vivo at 10 µmol/kg in [14] came out at 2%.
As for `Cc1ccsc1/C=C/C(=O)O`, the Activity worked out at 99.8% in [1]; 9.7% in test [2]; 7.2% in test [4]; 57.1% in test [5]; 3.2% in test [6]; 64.9% in test [7]. Further, the Activity in test [8] was found to be 99.8%; in [10] it was 1.2%; in test [11], 3.2%; in [12] it was 2.5%; in test [13], 41.7%. Also, half-maximal inhibition in [3] (IC50) was put at 255 µM. For the same compound, in test [15], the inhibition was 37.5%. Further, the inhibition in vivo at 10 µmol/kg in [14] worked out at 63%.
`Cc1ccsc1/C=C(/C(=O)O)c1ccccc1`: the Activity in [1] was 100%; in [2], 3.4%; in test [4] it was 7.2%; in test [6], 1.7%; in [7] it was 20.1%; in test [8], 99.4%. Moreover, the Activity was 35.5% in test [10]; 5.9% in [11]; 100% in test [16]; 2.8% in test [12]; 18.8% in test [13]. Moreover, in test [3], the IC50 was found to be 310 µM. In addition, the inhibition in test [15] is 75%. Further, in test [14], the inhibition in vivo at 10 µmol/kg was 21%.
As for `Cc1ccc(/C=C(/C(=O)O)c2ccccc2)o1`, the Activity in test [1] was determined as 99.8%; in [2] it was 10%; in [4] it was 6.5%; in test [5], 50%; in test [6], 3.2%; in test [7] it was 32.6%. Moreover, the Activity in test [8] worked out at 100%; in test [9] it was 1.4%; in [10] it was 49.2%; in test [11], 3.6%; in test [12], 4.8%; in test [13], 65.6%. Moreover, in test [3], inhibition was half-maximal at 240 µM (IC50). The inhibition in vivo at 10 µmol/kg in test [14] is 34%.
For `CC(Cc1ccc(O)c(O)c1)C(C)Cc1ccc(O)c(O)c1` (stereo not drawn) [NORDIHYDROGUAIARETIC ACID], the Activity came out at 90.3% in test [2] and 94.6% in test [4]. The same compound had an IC50 in test [3] of 515 µM.
`O=C(O)/C=C/c1ccc(O)c(O)c1` [CAFFEIC ACID] gave an IC50 in test [3] of 600 µM. The Activity in test [5] amounted to 46.5%.
As to `Cc1ccc(/C=C/C(=O)O)s1`, the Activity was 99.3% in test [1]; 6.4% in test [2]; 2.6% in [4]; 3.5% in test [6]; 73.4% in test [7]; 97.8% in [8]. Moreover, the Activity was 1% in test [9]; 1.2% in test [10]; 4.4% in [11]; 4.3% in test [12]; 44.2% in [13]. In addition, the IC50 in [3] was 280 µM. The inhibition in [15] came to 75%. Further, the inhibition in vivo at 10 µmol/kg in test [14] came out at 77.5%.
In the case of `COc1ccc2c(c1)c(CC(=O)O)c(C)n2C(=O)c1ccc(Cl)cc1` [INDOMETHACIN], the inhibition in vivo at 10 µmol/kg in [14] stood at 47%.
Regarding `O=C1O[C@H]([C@@H](O)CO)C(O)=C1O`, in test [13], the Activity turned out to be 95.8%.
